Bioassay records: PubChem BioAssay, Sanford-Burnham Center for Chemical Genomics
bIAP act – increases bovine intestinal alkaline phosphatase activity; activation factor at 20 µM; hit rate 0.17% among 200,000; purified bovine IAP, CDP-star luminescence, 30 min; active compounds read high; fold of DMSO-control signal, blank-subtracted;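 active = activation factor of 2 or more at 20 µM, a signal rise over negative controls twice the positive control's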
mIAP act – mouse IAP activation; muIAP, CDP-Star luminescence, 30 min; active compounds read high; 1 = vehicle-only enzyme signal, 0 = enzyme-free wells; activation factor at 10 µM; hit rate 0.24% among 330,000; AID 2805;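 active = activation factor of at least 2 at 20 µM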
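also added = chemiluminescent substrate CDP-Star | test system = mouse IAP enzyme | signal = chemiluminescence readout | compound = DMSO-dissolved test compounds | incubation = 30 min at room temperature | benchmarks = DMSO wells, no-enzyme wells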
hIAP act – increases human intestinal alkaline phosphatase activity. P09923. purified human IAP, CDP-Star luminescence, 30 min; active compounds read high; 1 = vehicle-only enzyme, 0 = enzyme-free background. activation factor at 10 µM. hit rate 0.16% among 330,000;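 active = activation factor of the enzyme at least 2-fold when tested at 20 µM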
Target sequence (P09923 whole entry, looked up): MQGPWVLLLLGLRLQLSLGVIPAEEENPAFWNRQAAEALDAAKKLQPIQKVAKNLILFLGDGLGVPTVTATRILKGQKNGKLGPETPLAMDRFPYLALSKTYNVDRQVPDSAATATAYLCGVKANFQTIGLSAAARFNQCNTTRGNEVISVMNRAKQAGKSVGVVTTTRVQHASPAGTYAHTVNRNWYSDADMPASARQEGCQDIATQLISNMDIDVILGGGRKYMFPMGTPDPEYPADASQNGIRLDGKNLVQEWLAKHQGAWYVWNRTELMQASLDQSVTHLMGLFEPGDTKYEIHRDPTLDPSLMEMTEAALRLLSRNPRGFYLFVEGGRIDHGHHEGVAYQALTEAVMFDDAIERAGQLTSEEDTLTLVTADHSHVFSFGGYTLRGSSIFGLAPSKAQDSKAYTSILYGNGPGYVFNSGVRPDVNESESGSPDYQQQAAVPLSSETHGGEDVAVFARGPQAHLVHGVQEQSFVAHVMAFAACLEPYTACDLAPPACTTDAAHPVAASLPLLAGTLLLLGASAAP
mIAP block – mouse IAP inhibition. hit rate 0.2% among 330,000. inhibition, % at 10 µM. purified mouse IAP, CDP-Star luminescence, 30 min. AID 2806;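 active = inhibition of at least 40% at 10 µM in the primary screen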;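 note: plate controls were DMSO with enzyme for no effect and no enzyme wells for full effect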
hIAP block – human IAP inhibition; P09923; purified IAP, CDP-Star luminescence, 30 min; inhibition, % at 10 µM; hit rate 0.12% among 330,000; AID 2544;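 active = inhibition reaching a set limit with compound at 10 µM in the primary screen, cut at about 35% in these data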;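 note: plate controls were DMSO wells with enzyme for no effect and no-enzyme buffer wells for full effect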
bIAP inhibitor – intestinal alkaline phosphatase (bovine) inhibition. purified bovine IAP, CDP-star luminescence, 30 min. inhibition, % at 20 µM. 190,000 tested, under 10 active. AID 1019;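 active = over 50% inhibition of intestinal alkaline phosphatase at 20 µM in the single-dose screen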
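Incubation: 30 min reaction at room temperature / Material: purified bovine intestinal alkaline phosphatase (IAP) enzyme / Input: enzyme at 1/65,000,000 dilution / Dosing: 20 µM single dose / Signal: CDP-star luminescence signal / Reagent: CDP-star chemiluminescent phosphatase substrate, 30 µM final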
hIAP act conf – human IAP activation confirmation; shares compounds with hIAP act; purified IAP, CDP-Star luminescence, 30 min; active compounds read low; activation (%Activity, negative = activation), % at 8.3 µM; hit rate 10% among 880; AID 434926;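 active = at least twofold enzyme activation in any of six single-dose repeats, which the averaged readout prints as negative percent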
mIAP inh confirm – mouse IAP inhibition confirmation. hit rate 4.7% among 11,000. purified mouse IAP, CDP-Star luminescence, 30 min. inhibition, % at 10 µM. shares compounds with mIAP block;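 active = inhibition of at least 40% at 10 µM in either of the two replicates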;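 note: plate controls were DMSO wells with enzyme for no effect and buffer wells lacking enzyme for full effect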
The depositor's hits bear a star; nt = no result given. In the library only some 0.79% were active in any assay of this set; here they are far more common.

SMILES	bIAP act	mIAP act	hIAP act	mIAP block	hIAP block	bIAP inhibitor	hIAP act conf	others
Cc1ccc(C(=O)NNC(=O)CCC(=O)NCc2ccccc2)cc1Br	nt	0.89	2.2*	11	-121	nt	2
On1onc2c3cc(-c4ccccc4)nc3ccc21	0.8	0.91	0.63	9	37*	18	-3
N#C/C(=N\Nc1cccc(C(F)(F)F)c1)C(=O)c1csc(-c2cccnc2)n1	nt	0.96	0.88	4	12	nt	nt
O=C(O)C(c1ccccc1)N1C(=O)/C(=C\c2ccc(O)c(O)c2)SC1=S (stereo unspecified)	nt	0.33	0.25	67*	75*	nt	24	mIAP inh confirm=79*
O=C(NCc1ccncc1)c1cn(-c2ccccc2)nc1-c1cccnc1	1.3	1.2	0.93	-22	7	-31	nt
CCC(CO)NCc1ccc(OCC(O)c2ccccc2)c(OC)c1 (stereo unspecified)	nt	1.2	1.1	-19	-9	nt	nt
COc1cc(/C=C2/CC/C(=C/c3ccc(O)c(OC)c3)C2=O)ccc1O	nt	0.64	0.9	36	10	nt	nt
CCOc1ccc(CC(=O)NNC(=S)NCCc2ccccc2)cc1	1.2	0.94	2*	6	-105	-15	78
O=C(Oc1ccccc1C(=O)N1CCOCC1)c1ccc(F)cc1	nt	1	0.99	0	1	nt	nt
Cc1cc(=O)c(C(=O)Nc2cccc(C(=O)NC3CC3)c2)nn1-c1ccccc1Cl	nt	1	0.93	-3	8	nt	nt
COc1ccc(NC(=O)CC2C(=O)N(c3cccc(C)c3)C(=O)N2C2CCCCC2)cc1 (stereo unspecified)	1.2	1.2	1	-18	-4	-24	nt
Cc1ccc(NC(=O)C2CC(=O)Nc3nc4ccccc4n32)c(C)c1 (stereo unspecified)	nt	3.5*	2.7*	-253	-169	nt	38	mIAP inh confirm=-157
Cc1ccc(C2c3c(-c4ccccc4O)n[nH]c3C(=O)N2Cc2ccncc2)cc1 (stereo unspecified)	0.9	1.1	2.3*	-12	-131	14	-23
O=C(Nc1ccc(Cl)cc1)C1CC(=O)n2c(nc3ccccc32)N1 (stereo unspecified)	1	2.7*	2*	-169	-104	2	-7	mIAP inh confirm=-106
CC(C)c1ccc(NC(=O)NC2CCN(CC(=O)Nc3cccc4ccccc34)CC2)cc1	1.8	4.2*	2.2*	-323	-122	-83	-26	mIAP inh confirm=-272
c1ccc(Cn2nnnc2CN2CCN(Cc3ccc4c(c3)OCO4)CC2)cc1	1	1	1	-2	-2	2	nt
COc1cc(NC(=O)NCC2CCN(Cc3ccccc3Cl)CC2)cc(OC)c1OC	nt	4*	2.6*	-301	-158	nt	-142*	mIAP inh confirm=-148
CCCCn1c(=N)n(CC(=O)c2ccco2)c2ccccc21	0.8	1.1	0.88	-7	12	18	nt
CC1C(=O)NN=C1C(=O)N/N=C\c1ccc(O)cc1O (stereo unspecified)	1	0.35	2.5*	65*	-149	2	-79*	mIAP inh confirm=60*
Cc1ccc([N+](=O)[O-])cc1S(=O)(=O)Nc1ccc(O)c(Sc2ncn[nH]2)c1	nt	0.27	0.27	73*	73*	nt	7	mIAP inh confirm=89*
O=C(Nc1ccc(F)c(Cl)c1)Nc1ccc(Cl)cn1	1.1	1	0.99	-5	1	-8	nt
O=C(N/N=C/c1ccncc1)c1nc2ccccc2c(=O)[nH]1	nt	1.2	2.7*	-19	-170	nt	7
COc1ccc(N(CC(C)C)S(=O)(=O)c2nnc(NC(=O)CC(C)C)s2)cc1	nt	0.8	1	20	-4	nt	nt
COc1cc(/C=C2/SC(=Nc3ccc(O)cc3)NC2=O)cc(OC)c1O	0.9	0.88	0.81	12	19	12	nt
CCOc1cccc(CN2CCC(n3nccc3NC(=O)CCCc3ccccc3)CC2)c1	nt	2.4*	3.5*	-138	-246	nt	-10	mIAP inh confirm=-130
SMILES	bIAP act	mIAP act	hIAP act	mIAP block	hIAP block	bIAP inhibitor	hIAP act conf	others
O=C(CNC(=S)N(CCCN1CCOCC1)Cc1cccs1)NCc1ccccc1Cl	nt	1	2.1*	-1	-110	nt	14
Fc1cc(F)cc(NC(=S)Nc2ccccc2N2CCOCC2)c1	0.9	1.1	0.84	-5	16	10	nt
Cc1nn(C(=O)CCC(=O)NCc2cccc(F)c2)c2ccccc12	nt	0.98	0.61	2	39*	nt	5
O=C(NN1C(=O)/C(=C/c2ccc(O)c(O)c2)SC1=S)c1ccccc1	nt	0.56	0.31	44*	69*	nt	2	mIAP inh confirm=78*
O=C(CNS(=O)(=O)c1ccc([N+](=O)[O-])cc1)N/N=C\c1ccc(O)cc1	nt	0.93	1.1	7	-5	nt	nt
CCc1ccc(C(C)NC(=S)NC2CCCCC2)cc1 (stereo unspecified)	nt	1.2	0.92	-25	8	nt	nt
O=C1NC(=O)/C(=C\c2ccc(O)cc2O)S1	0.5	0.29	0.15	71*	84*	48	3	mIAP inh confirm=85*
CCN1/C(=C/c2ccc3cc(C)ccc3[n+]2CC)Sc2ccccc21	1.2	0.66	0.63	34	37*	-23	9
CC(C)OP(=O)(OC(C)C)/C(C=O)=N\Nc1ccc([N+](=O)[O-])cc1	nt	0.89	0.78	11	22	nt	nt
CC(NC(=O)NC1CCCCC1)C(c1cccs1)N1CCOCC1 (stereo unspecified)	0.9	1.1	0.87	-6	13	12	nt
CCNC(=S)N1C2CCC1CC(NC(=O)Nc1ccc(C(=O)OCC)cc1)C2 (stereo unspecified)	1.1	1.6	0.92	-56	8	-12	nt
COc1cccc(Cn2cccc(NC(=O)NCc3ccccc3)c2=O)c1	nt	0.95	0.61	5	38*	nt	9
Cc1ccc(C(=O)NNC(=O)c2csc(N3CCOCC3)n2)o1	nt	0.87	1.9	13	-90	nt	nt
Cc1cc(OCc2cc(C(=O)NC3CCC3)no2)cc(C)c1Cl	nt	0.98	0.61	2	39*	nt	-3
C/C=C(\C)CN1CCCC(CO)(Cc2ccccc2)C1 (stereo unspecified)	1	1.2	1	-18	-1	-3	nt
O=S(=O)(c1ccc2ccccc2c1)n1cccn1	nt	1	0.59	-3	41*	nt	-3
O=C(NCC1CCCCC1)c1ccc(F)cc1Cl	nt	1	0.55	-4	45*	nt	27
O=C(Nc1ccc([N+](=O)[O-])cc1Cl)c1cc(Cl)ccc1O	nt	0.97	1	2	0	nt	nt
